Reference: ChEMBL document CHEMBL2311407, “Design and synthesis of diazatricyclodecane agonists of the G-protein-coupled receptor 119” (J Med Chem, 2013)
Values after ≈ are worked out from the molar mass of the structure shown.

Experiments:
[1] = Cmax in Sprague-Dawley rat at 30 mg/kg, po dosing of milled material in 0.5% methylcellulose; format: ADME, organism-based; parameters: dose 30 mg/kg, route oral; conditions: in vivo
Outline: (§1)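 Rat po dosing of milled material (2−25 μm premilling, about 190 nm postmilling) suspended in 0.5% methylcellulose. Plasma concentrations are total drug. Data are mean ± SD of three animals. F is calculated from 1 mg/kg rat iv data.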

[2] = Half life in Beagle dog at 3 mg/kg, po administered as spray dried dispersion; format: ADME, organism-based, Canis lupus familiaris; parameters: dose 3 mg/kg, route oral; conditions: in vivo
Outline: (§2)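 Male beagle dogs were dosed po at 3 mg/kg, 0.6 mL/kg, as 25% spray dried dispersion in 20 mM Tris buffer with 0.5% methylcellulose + 0.5% HPMCAS-HF, pH 7.4. Plasma concentrations are total drug. Values are the mean of two animals. F is calculated against 1 mg/kg iv dog data.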

[3] = AUC in Beagle dog at 30 mg/kg, po administered as spray dried dispersion; format: ADME, organism-based, Canis lupus familiaris; parameters: dose 30 mg/kg, route oral; conditions: plasma
Outline: (§3)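 Oral gavage in male beagle dogs at 10, 30 or 100 mg/kg, 5 mL/kg, as 25% spray dried dispersion in 20 mM Tris buffer in 0.5% methylcellulose and 0.5% HPMCAS-HF, pH 7.4. Plasma concentrations are total drug. Values are the mean of two animals. F is based on 1 mg/kg iv dog data.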

[4] = Oral bioavailability in Sprague-Dawley rat at 3 mg/kg administered in 0.5% methylcellulose; format: ADME, organism-based; conditions: in vivo
Outline: (§4)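 Rats were dosed orally at 3 mg/kg in 0.5% methylcellulose. Plasma concentrations are total drug. Data are mean ± SD of three animals. F is based on 1 mg/kg rat iv PK.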

[5] = Oral bioavailability in Beagle dog at 10 mg/kg administered as spray dried dispersion; format: ADME, organism-based, Canis lupus familiaris; conditions: in vivo; outline: as §3
[6] = Cmax in Sprague-Dawley rat at 30 mg/kg, po administered as spray dried dispersion; format: ADME, organism-based; parameters: dose 30 mg/kg, route oral; conditions: in vivo
Outline: (§5)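 Rats were dosed po at 0.6 mL/kg with a 25% amorphous spray dried dispersion (with HPMCAS-HF) in 20 mM Tris buffer with 0.5% methylcellulose + 0.5% HPMCAS-HF, pH 7.4. Plasma concentrations are total drug. Data are mean ± SD of three animals. F is based on 1 mg/kg rat iv data.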

[7] = AUC in Sprague-Dawley rat at 3 mg/kg, po dosing in 0.5% methylcellulose; format: ADME, organism-based; parameters: dose 3 mg/kg, route oral; conditions: in vivo; outline: as §4
[8] = Tmax in Sprague-Dawley rat at 30 mg/kg, po administered as spray dried dispersion; format: ADME, organism-based; parameters: dose 30 mg/kg, route oral; conditions: in vivo
[9] = Half life in Beagle dog at 1 mg/kg, iv; format: ADME, organism-based, Canis lupus familiaris; parameters: dose 1 mg/kg, route intravenous; conditions: in vivo
Outline: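 Male beagle dogs received 1 mg/kg iv at 2 mL/kg in 5% dimethylacetamide/75% PEG200/20% (30% SBE-CD). Plasma concentrations are total drug. Values are the mean of two animals.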

[10] = Thermodynamic solubility of the compound in PBS at pH 1.2; format: physicochemical; conditions: read-out: Therm_solubility
[11] = Half life in Sprague-Dawley rat at 1 mg/kg, iv; format: ADME, organism-based; parameters: dose 1 mg/kg, route intravenous; conditions: in vivo
Outline: (§6)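 Rats received 1 mg/kg iv in 10% N-methylpyrrolidone and 90% of a 30% SBE-CD solution. Plasma concentrations are total drug. Data are mean ± SD of three animals.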

[12] = Oral bioavailability in Beagle dog at 30 mg/kg administered as spray dried dispersion; format: ADME, organism-based, Canis lupus familiaris; conditions: in vivo; outline: as §3
[13] = Oral bioavailability in Sprague-Dawley rat at 30 mg/kg administered as milled material in 0.5% methylcellulose; format: ADME, organism-based; conditions: in vivo; outline: as §1
[14] = Oral bioavailability in Beagle dog at 3 mg/kg administered as spray dried dispersion; format: ADME, organism-based, Canis lupus familiaris; conditions: in vivo; outline: as §2
[15] = Oral bioavailability in Beagle dog at 100 mg/kg administered as spray dried dispersion; format: ADME, organism-based, Canis lupus familiaris; conditions: in vivo; outline: as §3
[16] = AUC in Beagle dog at 100 mg/kg, po administered as spray dried dispersion; format: ADME, organism-based, Canis lupus familiaris; parameters: dose 100 mg/kg, route oral; conditions: plasma; outline: as §3
[17] = AUC in Sprague-Dawley rat at 3 mg/kg, po administered as spray dried dispersion; format: ADME, organism-based; parameters: dose 3 mg/kg, route oral; conditions: plasma; outline: as §5
[18] = Volume of distribution at steady state in Sprague-Dawley rat at 1 mg/kg, iv; format: ADME, organism-based; parameters: dose 1 mg/kg, route intravenous; conditions: in vivo, read-out: Vdss
Outline: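 Rats received an iv dose of 1 mpk in a vehicle of 10% N-methylpyrrolidone and 90% SBE-CD solution prepared at 30%. Plasma concentrations are total drug. Values are mean ± SD from three animals.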

[19] = Cmax in Beagle dog at 10 mg/kg, po administered as spray dried dispersion; format: ADME, organism-based, Canis lupus familiaris; parameters: dose 10 mg/kg, route oral; conditions: in vivo; outline: as §3
[20] = Clearance in Sprague-Dawley rat at 1 mg/kg, iv; format: ADME, organism-based; parameters: dose 1 mg/kg, route intravenous; conditions: in vivo; outline: as §6
[21] = AUC in Beagle dog at 10 mg/kg, po administered as spray dried dispersion; format: ADME, organism-based, Canis lupus familiaris; parameters: dose 10 mg/kg, route oral; conditions: plasma; outline: as §3
[22] = Tmax in Beagle dog at 10 mg/kg, po administered as spray dried dispersion; format: ADME, organism-based, Canis lupus familiaris; parameters: dose 10 mg/kg, route oral; conditions: in vivo; outline: as §3
[23] = Tmax in Beagle dog at 3 mg/kg, po administered as spray dried dispersion; format: ADME, organism-based, Canis lupus familiaris; parameters: dose 3 mg/kg, route oral; conditions: in vivo; outline: as §2
[24] = Fraction unbound in Beagle dog plasma; format: ADME, cell-free, Canis lupus familiaris
[25] = AUC in Sprague-Dawley rat at 1 mg/kg, iv; format: ADME, organism-based; parameters: dose 1 mg/kg, route intravenous; conditions: plasma; outline: as §6
[26] = AUC in Sprague-Dawley rat at 30 mg/kg, po dosing of milled material in 0.5% methylcellulose; format: ADME, organism-based; parameters: dose 30 mg/kg, route oral; conditions: in vivo; outline: as §1

Cmax [1]: 912 ng/mL
half-life [2]: 20 h
AUC [3]: 76800 ng·h/mL
bioavailability [4]: 7.6%
bioavailability [5]: 87%
Cmax [6]: 3490 ng/mL
AUC [7]: 312 ng·h/mL
Tmax [8]: 4 h
half-life [9]: 26.8 h
solubility thermodynamic [10]: 4.8 µg/mL (≈ 9.48 µM)
half-life [11]: 4.34 h
bioavailability [12]: 54%
bioavailability [13]: 31%
bioavailability [14]: 60%
bioavailability [15]: 32%
AUC [16]: 151000 ng·h/mL
AUC [17]: 6140 ng·h/mL
Vd [18]: 3.96 L/kg
Cmax [19]: 1950 ng/mL
clearance [20]: 13.2 mL/min/kg
AUC [21]: 41000 ng·h/mL
Tmax [22]: 1 h
Tmax [23]: 1 h
fraction unbound [24]: 0.014
AUC [25]: 1360 ng·h/mL
AUC [26]: 12500 ng·h/mL
Compound: Cc1c(Oc2ccc(-n3cnnn3)cc2F)ncnc1N1C2CC3CC1CC(C2)N3C(=O)OC1(C)CC1
